# Assay results: ChEMBL document CHEMBL4033721, “Design, synthesis and evaluation of indole-2-carboxamides with pan anti-mycobacterial activity” (Bioorg Med Chem, 2017)
# Experiments:
# [1] = tested on: Mycobacteroides abscessus; test: Antimycobacterial activity against Mycobacterium abscessus ATCC 19977 after 8 days by resazurin microtiter based colorimetric assay; assay type: functional; details: ATCC 19977, 192 h
# In short: (§1)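 Resazurin microtiter plate MIC, read by visual scan for growth, in Mueller Hinton II broth. Strains include clinical isolates of M. abscessus complex, M. chelonae, M. avium, M. intracellulare, M. xenopi, P. aeruginosa PAO-1 and S. aureus ATCC 25923.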
# [2] = tested on: Mycobacteroides abscessus; test: Antimycobacterial activity against Mycobacterium abscessus isolate DCI 21 after 8 days by resazurin microtiter based colorimetric assay; assay type: functional; details: isolate DCI 21, 192 h; in short: as §1
# [3] = Antimycobacterial activity against Mycobacterium massiliense isolate CIP108297 after 8 days by resazurin microtiter based colorimetric assay; assay type: functional, Mycobacterium abscessus subsp. massiliense; details: Mycobacteroides abscessus, isolate CIP108297, 192 h; in short: as §1
# [4] = Antimycobacterial activity against Mycobacterium massiliense isolate CRM0019 after 8 days by resazurin microtiter based colorimetric assay; assay type: functional, Mycobacterium abscessus subsp. massiliense; details: Mycobacteroides abscessus, isolate CRM0019, 192 h; in short: as §1
# [5] = Antimycobacterial activity against Mycobacterium bolletii ATCC 14472 after 8 days by resazurin microtiter based colorimetric assay; assay type: functional; details: Mycobacteroides abscessus, ATCC 14472, 192 h; in short: as §1
# [6] = tested on: Mycobacteroides chelonae; test: Antimycobacterial activity against Mycobacterium chelonae ATCC 35752 after 8 days by resazurin microtiter based colorimetric assay; assay type: functional; details: ATCC 35752, 192 h; in short: as §1
# [7] = tested on: Mycobacterium tuberculosis; test: Antimycobacterial activity against Mycobacterium tuberculosis H37Rv MC2-6206 after 8 days by resazurin microtiter based colorimetric assay; assay type: functional; details: H37Rv MC2-6206, 192 h
# In short: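 MIC was measured by resazurin microtiter colorimetric assay with visual growth scoring. Medium was 7H9-ADC–0.05% tyloxapol with 0.2% casaminoacids, 48 µg/ml pantothenate and 50 µg/ml L-leucine.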
# [8] = tested on: Mycolicibacterium smegmatis; test: Antimycobacterial activity against Mycobacterium smegmatis isolate MC2 155 after 8 days by resazurin microtiter based colorimetric assay; assay type: functional; details: str. MC2 155, 192 h
# [9] = tested on: Mycobacterium avium; test: Antimycobacterial activity against Mycobacterium avium isolate 104 after 8 days by resazurin microtiter based colorimetric assay; assay type: functional; details: isolate 104, 192 h
# In short: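 M. avium 104 MICs were read by resazurin microtiter colorimetric assay in 96-well plates, with growth scored visually, in Mueller Hinton II medium.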
# [10] = tested on: Mycobacterium avium-intracellulare; test: Antimycobacterial activity against Mycobacterium avium-intracellulare isolate 1956 after 8 days by resazurin microtiter based colorimetric assay; assay type: functional; details: isolate 1956, 192 h; in short: as §1
# [11] = tested on: Mycobacterium xenopi; test: Antimycobacterial activity against wild type Mycobacterium xenopi isolate 4042 after 8 days by resazurin microtiter based colorimetric assay; assay type: functional; details: isolate 4042, 192 h; in short: as §1
# [12] = tested on: Pseudomonas aeruginosa; test: Antibacterial activity against Pseudomonas aeruginosa PAO1 after 8 days by resazurin microtiter based colorimetric assay; assay type: functional; details: PAO1, 192 h; in short: as §1
# [13] = tested on: Staphylococcus aureus; test: Antibacterial activity against Staphylococcus aureus ATCC 25923 after 8 days by resazurin microtiter based colorimetric assay; assay type: functional; details: ATCC 25923, 192 h; in short: as §1
# [14] = tested on: Mycobacteroides abscessus; test: Bactericidal activity against Mycobacterium abscessus after 8 days by resazurin microtiter based colorimetric assay; assay type: functional
# In short: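 MBC90 found by subculturing from the MIC wells onto 7H11 agar. Value is the lowest concentration cutting CFU by 90% versus the inoculum.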
SMILES,MIC [1],MIC [2],MIC [3],MIC [4],MIC [5],MIC [6],MIC [7],MIC [8],MIC [9],MIC [10],MIC [11],MIC [12],MIC [13],MBC90 [14]
O=C(NC1C2CC3CC(C2)CC1C3)c1cc2ccccc2[nH]1 (stereo not drawn),> 32 µg/mL,> 32 µg/mL,> 32 µg/mL,32 µg/mL,32 µg/mL,> 32 µg/mL,0.39 µg/mL,> 25 µg/mL,> 32 µg/mL,> 32 µg/mL,2 µg/mL,,,
Cc1cc(C)c2cc(C(=O)NC3CCC(C)CC3)[nH]c2c1 (mixture of isomers),≤ 0.06 µg/mL,≤ 0.06 µg/mL,≤ 0.06 µg/mL,≤ 0.06 µg/mL,≤ 0.06 µg/mL,≤ 0.06 µg/mL,0.31 µg/mL,> 20 µg/mL,> 32 µg/mL,> 32 µg/mL,0.5 to 1 µg/mL,> 160 µg/mL,> 160 µg/mL,0.03 µg/mL
Cc1cc(C)c2cc(C(=O)N[C@H]3CC[C@H](C)CC3)[nH]c2c1,≤ 0.06 µg/mL,≤ 0.06 µg/mL,≤ 0.06 µg/mL,≤ 0.06 µg/mL,≤ 0.06 µg/mL,≤ 0.06 µg/mL,0.31 µg/mL,> 20 µg/mL,> 32 µg/mL,> 32 µg/mL,0.25 to 1 µg/mL,,,
O=C(NC1CCCCCCC1)c1cc2ccccc2[nH]1,> 32 µg/mL,> 32 µg/mL,> 32 µg/mL,32 µg/mL,32 µg/mL,> 32 µg/mL,0.39 µg/mL,25 µg/mL,> 32 µg/mL,> 32 µg/mL,2 µg/mL,,,
C[C@H]1CC[C@H](NC(=O)c2cc3ccccc3[nH]2)CC1,> 32 µg/mL,> 32 µg/mL,> 32 µg/mL,> 32 µg/mL,> 32 µg/mL,> 32 µg/mL,> 10 µg/mL,> 25 µg/mL,,,,,,
O=C(NCc1cccc(Cl)c1)c1cc2ccccc2[nH]1,> 32 µg/mL,> 32 µg/mL,> 32 µg/mL,> 32 µg/mL,> 32 µg/mL,> 32 µg/mL,> 5 µg/mL,> 20 µg/mL,,,,,,
Cc1cc(C)c2cc(C(=O)NC3C4CC5CC(C4)CC3C5)[nH]c2c1 (stereo not drawn),> 32 µg/mL,> 32 µg/mL,> 32 µg/mL,> 32 µg/mL,> 32 µg/mL,> 32 µg/mL,0.04 µg/mL,> 20 µg/mL,> 32 µg/mL,> 32 µg/mL,0.5 to 1 µg/mL,,,
O=C(NC1CCCCC1)c1cc2ccccc2[nH]1,> 32 µg/mL,> 32 µg/mL,> 32 µg/mL,> 32 µg/mL,> 32 µg/mL,> 32 µg/mL,> 10 µg/mL,> 25 µg/mL,,,,,,
CCCCCCCCNC(=O)c1cc2c(C)cc(C)cc2[nH]1,> 32 µg/mL,> 32 µg/mL,> 32 µg/mL,> 32 µg/mL,> 32 µg/mL,> 32 µg/mL,> 20 µg/mL,2.5 to 5 µg/mL,> 32 µg/mL,> 32 µg/mL,> 32 µg/mL,,,
O=C(NC1CCCC1)c1cc2ccccc2[nH]1,> 32 µg/mL,> 32 µg/mL,> 32 µg/mL,> 32 µg/mL,> 32 µg/mL,> 32 µg/mL,> 10 µg/mL,> 25 µg/mL,,,,,,
Cc1cc(C)c2cc(C(=O)NC3CCCC3)[nH]c2c1,4 µg/mL,4 µg/mL,8 µg/mL,8 µg/mL,2 µg/mL,2 µg/mL,2.5 µg/mL,5 µg/mL,> 32 µg/mL,> 32 µg/mL,8 to 16 µg/mL,,,
CCCCCCCNC(=O)c1cc2ccccc2[nH]1,> 32 µg/mL,> 32 µg/mL,> 32 µg/mL,> 32 µg/mL,> 32 µg/mL,> 32 µg/mL,> 10 µg/mL,> 25 µg/mL,,,,,,
Cc1cc(C)c2cc(C(=O)NCc3cccc(Cl)c3)[nH]c2c1,> 32 µg/mL,> 32 µg/mL,> 32 µg/mL,> 32 µg/mL,> 32 µg/mL,> 32 µg/mL,> 5 µg/mL,> 20 µg/mL,,,,,,
